Experimental data as given in ChEMBL document CHEMBL4513216, “Probing the Open Global Health Chemical Diversity Library for Multistage-Active Starting Points for Next-Generation Antimalarials” (ACS Infect Dis, 2020).

Assay: Toxicity liver stage against HepG2, at 10uM
Type: cell-based
Design: test concentration 10 uM, cell line HepG2-A16-CD81EGFP
Settings: human, HepG2-A16-CD81EGFP cells; read-out: INHIBITION
Summary of the method: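 Uninfected HepG2-A16-CD81EGFP cells, 3 × 10^3 per well, 1536-well, plated on prespotted compound at 10 μM final, parasite-free screening media added to match infected plates; puromycin 10 μM positive, DMSO 0.5% negative; run in parallel with 48 h PbLuc assay at 37 °C, 5% CO2; viability by CellTiter-Glo luminescence, normalized to controls.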

| Structure (SMILES) | cytotoxicity at 10 µM [%] |
| --- | --- |
| Cc1cc(C)c(CNC(=O)C2COc3ccccc3C2)c(=O)[nH]1 (stereo not given) | -0.102 |
| COc1cc(N2C[C@@H]3COC[C@]3(COCc3cccc(C)n3)C2)ncn1 | 12.4 |
| COc1ccccc1N1CCCC(Nc2nccnc2C#N)C1 (stereo not given) | 18.3 |
| O=C(CCN1CCCCO1)N1CC[C@H](O)[C@@H](O)C1 | -1.77 |
| Cc1cc(C)n(CC2CN(c3ncnc4[nH]ccc34)CCO2)n1 (stereo not given) | -6.88 |
| Cc1nn(-c2ccccc2)c2c1c(C(F)F)cc(=O)n2CC(=O)O | 7.73 |
| COc1cccc2c1OCC(CNC(=O)Cc1c(C)nc(N)nc1C)C2 (stereo not given) | -140 |
| O=C1CCCN1CC1CN(C(=O)N2CCOCC2)Cc2nccn2C1 (stereo not given) | -1.05 |
| Cc1csc(CN(C)C(=O)C2CCC(=O)N(CCN(C)C)C2)n1 (stereo not given) | 15.6 |
| CN(C)C(=O)CNC(=O)c1cc(Br)c2c(c1)OCCO2 | 16.4 |
| Cc1ccccc1-c1noc(CN2CCc3nn(C)c(=O)cc3C2)n1 | -12.5 |
| CCCn1nc2c(cc1=O)CN(CC(=O)N(C)c1nccs1)CC2 | 1.25 |
| COCC1CC2(CCN(C(=O)c3cncc(C)c3)CC2)CO1 (stereo not given) | -155 |
| CC(C)n1ncc2c1NC(=O)CC21C(=O)Nc2cc(Cl)cc(Cl)c21 (stereo not given) | 19.1 |
| O=C(NS(=O)(=O)c1ccc(C2CCCCC2)cc1)C1COCCO1 (stereo not given) | 7.02 |
| CN1CC(c2ccccc2)CC12CCN(C(=O)c1ccc(Cl)cc1)CC2 (stereo not given) | -2.72 |
| O=c1cc(N2CCc3ccccc3C2)cnn1CCC1CCOC1 (stereo not given) | -1.19 |
| CCN(CC)S(=O)(=O)c1cc(NC(=O)CCc2cscn2)ccc1C | -0.25 |
| CC(CCc1ccccc1)N1CCC(C(=O)Nc2cnccn2)CC1 (stereo not given) | 13.2 |
| Cc1nc(C(=O)N2CCc3c(nc(-c4ccncc4)[nH]c3=O)C2)cs1 | -6.37 |
| Cn1cc(Cl)cc1C(=O)N1CCCN(Cc2cccs2)CC1 | -5.82 |
| O=C(NCC(O)(c1ccco1)C1CC1)c1ccccc1F (stereo not given) | -1.16 |

| Structure (SMILES) | cytotoxicity at 10 µM [%] |
| --- | --- |
| CS(=O)(=O)c1cccc(C(=O)NCc2nc3cc(F)ccc3[nH]2)c1 | 12.2 |
| COc1ccc(C(N)c2cccc(S(C)(=O)=O)c2)cc1 (stereo not given) | 4.69 |
| CC(NC1(CNS(C)(=O)=O)CCCC1)c1ccccc1 (stereo not given) | 8.43 |
| O=C(c1ccc2[nH]cnc2c1)N1CCC(COc2ccccn2)CC1 | -2.91 |
| CN1CCCN(C[C@@H]2CN(c3nc(C(N)=O)cs3)C[C@@H]2CO)CC1 | 2.67 |
| COCCN(C)C(=O)c1nc2c(s1)CCCN2C | -143 |
| Cc1ccc(N2CC3(COCCN(Cc4nccs4)C3)OCC2=O)s1 (stereo not given) | -13.5 |
| CC(C)(C)c1cn2nc(N3CCCC3Cn3cncn3)sc2n1 (stereo not given) | 1.43 |
| Cn1nccc1C(=O)N1CCCC1c1ccc(C(=O)N2CCOCC2)s1 (stereo not given) | -145 |
| O=C(NCCCn1cccn1)N1CCCC1c1cccs1 (stereo not given) | -2.39 |
| COc1ccc(CNC(=O)NC2CCC(O)CC2)c(C(F)(F)F)c1 (stereo not given) | -12 |
| Cc1cc(C(F)(F)F)n2nc(C3CCN(S(C)(=O)=O)CC3)cc2n1 | 0.065 |
| Cc1ccoc1C(=O)N1CCC(n2cc(CO)nn2)CC1 | -1.52 |
| CCN1CCc2nc(N3CCOCC3)nc(NC(C)C)c2C1 | -112 |
| COc1ccc(CN2C[C@H]3CN(c4cncnc4)C(=O)[C@H]3C2)cc1 | 4.74 |
| CN(C)CC1CN(Cc2coc(-c3cccs3)n2)CCO1 (stereo not given) | 4.48 |
| CCCNC(=O)c1cc2c([nH]c1=O)CC(c1cccs1)CC2=O (stereo not given) | 50.9 |
| Cc1cnc(CN2CCN(c3ccnc(-c4ccccc4)n3)CC2)cn1 | 3.61 |
| CCC(=O)NCC(=O)Nc1c(C)cnn1Cc1cc(F)ccc1F | -2.59 |
| CSCC[C@@H]1CN2CCC[C@H]2CN1Cc1cn(C)nc1C | -11.3 |
| COc1cc(OC)c(C2SCC(=O)Nc3n[nH]cc32)cc1OC (stereo not given) | -6.08 |
| O=C(CN1CCC(c2nnc(C(F)(F)F)o2)CC1)Nc1cccc(Cl)c1 | -1.53 |

| Structure (SMILES) | cytotoxicity at 10 µM [%] |
| --- | --- |
| O=C(COc1coc(CN2CCCCC2)cc1=O)NCc1ccccc1 | -7.25 |
| COc1ccc(CC(=O)NC(CC(=O)O)c2ccc(F)cc2)cc1OC (stereo not given) | 0.902 |
| Cc1cnn(CC2CCN(CC(O)Cn3cccn3)CC2)c1 (stereo not given) | -1.66 |
| CCN1CCCCC1C(=O)N1CCC(OCCOC)CC1 (stereo not given) | -6.81 |
| O[C@@]1(CNCCCOc2cccnc2)CCCN2CCCC[C@@H]21 | 3.42 |
| C=C(C)CN(CC)S(=O)(=O)c1c(F)cc(NC(C)=O)cc1F | -47.1 |
| CCc1cc(NC2CCS(=O)(=O)CC2)nc(N2CCCCC2)n1 | -15.8 |
| c1ccc(CN2CCc3ncnc(-c4cncnc4)c3CC2)nc1 | -68.3 |
| O=C(NCc1ccnc(OCC(F)(F)F)c1)NCC1CCCO1 (stereo not given) | -4.05 |
| NC(=O)CN1CCOCC(Cc2ccccc2Cl)C1 (stereo not given) | 3.18 |
| CCc1noc(C(C)Sc2nnc(C3CC3)n2CC(N)=O)n1 (stereo not given) | -148 |
| Cc1nccc(CNC(=O)CCc2c(C)nc3cc(O)nn3c2C)n1 | -1.56 |
| CCOCC1CC2(CCN(C(=O)c3ncccn3)CC2)CO1 (stereo not given) | 4.93 |
| Fc1ccccc1CO[C@@H]1C[C@H]2CN(c3ncccn3)CCN2C1 | 1.09 |
| CCc1nc(CN(C)C(=O)CSC)no1 | 2.25 |
| Cc1nc(C)n(CC2CCCN2CC(=O)Nc2cc(C)on2)n1 (stereo not given) | -2.11 |
| Cc1nn(C)c2nc(N3CCN(Cc4nccn4C)CC3)sc12 | -4.66 |
| Cc1ccnc(CC(C)N(C)c2cc(CCN)nc(C)n2)c1 (stereo not given) | -48 |
| O=C(NCCCN1CCCC1=O)Nc1ccc(Br)cc1Cl | -2.18 |
| COc1ncccc1CN1C[C@@H]2CN(c3ncccn3)C[C@@H]2C1 | -5.11 |
| CN(C)S(=O)(=O)N1CCC(c2c(C(N)=O)sc3ccccc23)C1 (stereo not given) | 4.83 |
| CC(=O)N1CC(Cc2nccc3ccn(C)c23)C1 | 0.668 |

| Structure (SMILES) | cytotoxicity at 10 µM [%] |
| --- | --- |
| Cc1nc2c(c(=O)[nH]1)CN(C(=O)CC[C@@H]1CCCN3CCCC[C@H]13)C2 | 17 |
| CCCn1nc(C)c2c(C(F)F)cc(=O)n(CC(=O)O)c21 | 1.76 |
| COCCC(=O)N1CCCC1c1nc(O)cc(C(C)C)n1 (stereo not given) | -26.4 |
| NC(=O)NCC(=O)N1C[C@@H]2CC[C@H]1CN(C1Cc3ccccc3C1)C2 | 15.3 |
| O=C(CC1CC1)N1CCC2(CCCN(CCOc3ccccc3)C2)C1 (stereo not given) | -0.861 |
| CCCNC(=O)CCOc1cccc(F)c1 | 4.75 |
| O=C(NS(=O)(=O)Cc1cc(-c2ccccc2)no1)C1CCOCC1 | -2.85 |
| COc1ccc(CN2CC(O)CN(C(=O)OCC(C)C)CC2=O)cc1 (stereo not given) | -7.34 |
| O=C1O[C@@H]2CN(c3ccncc3)C[C@@H]2N1CCCc1ccc(F)cc1 | -3.73 |
| COCCN(C(=O)c1ccc(OC)cc1)c1ccc(C#N)cc1 | 7.81 |
| COCCSCC(=O)NCc1ccc(N(C)C)nc1 | 9.15 |
| CC(C)N1CCCC1c1cc(CCO)[nH]n1 (stereo not given) | 0.895 |
| Cc1ccc(CNC2(Cc3cc(C(C)(C)O)on3)COC2)o1 | -1.18 |
| Cc1nc([C@@H]2C[C@@H]3CCN(C(=O)c4ccnnc4)C[C@H]3O2)sc1C | 2.68 |
| Cn1nnc(NCc2ccc(-c3ccc(Cl)cc3)o2)n1 | -7.15 |
| COc1c(C)cnc(CSc2nnc(C)s2)c1C | -4.66 |
| O=C(CC1CCCN1S(=O)(=O)N1CCCCC1)c1cccs1 (stereo not given) | 6.31 |
| Cc1noc(C)c1-c1cccc(C2CCN(S(=O)(=O)N(C)C)CC2)n1 | 8.18 |
| CCN(CCOC)C(=O)c1ccc2c(c1)nc(N1CC[C@H](O)C1)n2C | -2.96 |
| CCCc1n[nH]c(=O)n1[C@@H](CC)c1ccccc1 | -5.22 |
| O=C1CC[C@H]2CN(Cc3cccc(F)c3)CC[C@H]2N1CCc1c[nH]cn1 | -1.04 |
| CC(C)c1nnc2n1CCN(C(=O)c1ccc(CN(C)C)cc1)C2 | 5.2 |

| Structure (SMILES) | cytotoxicity at 10 µM [%] |
| --- | --- |
| CCc1cnc(CCNS(C)(=O)=O)s1 | 2.17 |
| CC(C)c1nc(CNC2CCN(S(C)(=O)=O)CC2)cs1 | -1.53 |
| Cc1ccc(-c2nnc(CN3CCNC(=O)C3)o2)cc1 | -1.26 |
| CC(C)CC(=O)N1CCCC1c1cc(CO)[nH]n1 (stereo not given) | 3.05 |
| CC(C)CN(Cc1ccc(C(F)(F)F)nc1)Cc1cnn(C)c1 | 1.42 |
| Cc1cncc(C(=O)N2C[C@H]3CCC[C@@]3(COc3ccccn3)C2)c1 | 1.08 |
| c1ccc(CN2CC[C@@H]3O[C@@H](COCCN4CCCC4)CC[C@@H]32)nc1 | -80.6 |
| CCc1nnc2sc(-c3cc(C(C)C)n[nH]3)nn12 | -7.37 |
| O=C(NCCN1CCCC(CO)C1)c1ccc2sccc2c1 (stereo not given) | -5.35 |
| CC(C)(C)NC(=O)c1nn(C2CCS(=O)(=O)C2)c2c1CCCC2 (stereo not given) | 10.1 |
| Cc1nc(S(=O)(=O)N2CCSCC2)cn1C | -9.09 |
| CCOC(=O)C1(NC(=O)CCNc2cc(C)ccc2OC)CCCCC1 | 6.47 |
| Cc1ncsc1CN1C[C@H](OCC(C)C)[C@H]2OCCC[C@H]21 | -140 |
| NC(=O)N1CCCN(CC(=O)NCCc2c(F)cccc2F)CC1 | -5.15 |
| Cc1cc(NC(=O)CNC2CCc3ncnn3C2)no1 (stereo not given) | -6.73 |
| FC(F)(F)COCCN1CCCC(c2noc(C3CC3)n2)C1 (stereo not given) | 3.3 |
| Cc1nc(CN2CCCC3(CCN(c4cccnc4)C3=O)C2)cs1 (stereo not given) | 0.574 |
| CC(C)CNC(=O)CC1(Cn2cnnn2)CCCCC1 | 11.1 |
| c1ccc(CN2CCCC3(CCN(CC4CCCO4)CC3)C2)nc1 (stereo not given) | -115 |
| Cc1ccc(CNC(=O)NC(C)CN2CCOCC2)s1 (stereo not given) | -14.1 |
| O=C(C[C@@H]1COC[C@H]2CN(C3CCCC3)C[C@@H]12)N1CCCCO1 | 7.92 |
| COC(=O)c1cccc(C(=O)N2CCCCC2CCn2ccnc2C)c1 (stereo not given) | 14.5 |
